# In ChEMBL document CHEMBL1126156, “Multivariate analysis by the minimum spanning tree method of the structural determinants of diphenylethylenes and triphenylacrylonitriles implicated in estrogen receptor binding, protein kinase C activity, and MCF7 cell proliferation” (J Med Chem, 1992):
# Experiments:
# [1] = system: MCF7S; assay: Cytostatic activity against MCF-7 cell proliferation.; assay type: functional, Homo sapiens; set-up: concentration or dose not given beside the values
# How it was run: (§1)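 MCF-7 cells in phenol red-free charcoal-treated medium given 10⁻⁶ M E2 plus test compound (3–10 μM), 6 days of growth. DNA expressed as percent of E2-treated cells. IC30 is the concentration giving 30% inhibition. Percent inhibition taken at 10⁻⁵ M, or at 10⁻⁶ M in a second series. Means of two experiments.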
# [2] = system: MCF7S; assay: Agonistic activity in MCF-7 cell proliferation.; assay type: functional, Homo sapiens
# How it was run: (§2)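 MCF-7 cells grown in phenol red-free medium with 5% dextran-coated charcoal-treated serum, tested 10 pM to 1 μM. DNA content read after growth. Agonism expressed relative to the maximum response with E2 (=100%), whatever the concentration. EC50 (50% of maximum response) taken from two separate experiments.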
# [3] = biological target: T1, Protein kinase C, PKC; classical (Rattus norvegicus) (UniProt P05696+P68403+P63319); assay: (§3) Percent stimulation or inhibition of protein kinase C with [Ca2+] for phosphatidylserine and diolein(PS+DO); assay type: protein assay; set-up: concentration or dose not given beside the values; conditions: values are per cent of control
# How it was run: (§4)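 Type III (α) PKC purified from rat brain soluble fraction, assayed with calf thymus H1 histone, 0.1 mM Ca2+, 5 mM magnesium acetate, 10 μM [32P]ATP, 2 μg/mL phosphatidylserine plus 0.2 μg/mL diolein. Compounds mostly at 10⁻⁴ M; activity expressed as percent of control.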
# [4] = biological target: T1, Protein kinase C, PKC; classical (Rattus norvegicus); assay: as §3; assay type: protein assay; conditions: values are per cent of control; how it was run: as §4
# [5] = biological target: T1, Protein kinase C, PKC; classical (Rattus norvegicus); assay: Percent stimulation or inhibition of protein kinase C with [Ca2+] for phosphatidylserine (PS); assay type: protein assay
# How it was run: (§5)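 Purified type III (α) PKC from rat brain soluble fraction. Substrate calf thymus H1 histone with 0.1 mM Ca2+, 5 mM magnesium acetate, 10 μM [32P]ATP and 2 μg/mL phosphatidylserine, no diolein. Most compounds at 10⁻⁴ M, given as percent of control activity.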
# [6] = species: Rattus norvegicus; assay: Percent stimulation or inhibition of protein kinase C III activity for protamine sulfate in the presence of EGTA.; set-up: concentration or dose not given beside the values; conditions: values are per cent of control
# How it was run: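 Rat brain type III (α) PKC, purified, with protamine sulfate as substrate and 0.5 mM EGTA in place of Ca2+, phosphatidylserine and diolein; 5 mM magnesium acetate, 10 μM [32P]ATP. Most compounds at 10⁻⁴ M; percent of control activity.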
# [7] = biological target: T1, Protein kinase C, PKC; classical (Rattus norvegicus); assay: The percent stimulation or inhibition of protein kinase C III activity was determined for phosphatidylserine (PS) and diolein(PS+DO) in the presence of [Ca2+]; assay type: protein assay; set-up: concentration or dose not given beside the values; conditions: values are per cent of control; how it was run: as §4
# [8] = biological target: T1, Protein kinase C, PKC; classical (Rattus norvegicus); assay: Percent stimulation or inhibition of protein kinase C III activity for phosphatidylserine (PS) in the presence of [Ca2+].; assay type: protein assay; set-up: concentration or dose not given beside the values; conditions: values are per cent of control; how it was run: as §5
# [9] = system: BT-20; assay: (§6) Cytotoxic effect on ER-negative BT20 cell proliferation; assay type: functional, Homo sapiens; set-up: concentration or dose not given beside the values
# How it was run: (§7)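 ER-negative BT20 cells, no E2, test compound at 3–10 μM for 6 days. DNA read as percent of untreated control. IC30 is the concentration inhibiting growth by 30%; percent inhibition taken at 10⁻⁵ M. Means of two experiments, triplicate wells.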
# [10] = biological target: Estrogen receptor (Bos taurus) (UniProt Q9XSB5+P49884); assay: Relative binding affinity for calf uterus estrogen receptor after 2 hr at 0 degree C; assay type: protein assay
# How it was run: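 Calf uterus cytosol ER incubated 2 h at 0 °C with [6,7-3H]-17β-estradiol and competitor. RBA given relative to estradiol (=100%), mean of at least four determinations.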
# [11] = system: MCF7S; assay: Antagonist activity against MCF-7 cell proliferation; assay type: functional, Homo sapiens
# How it was run: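 Phenol red-free MCF-7 cultures with 5% dextran-coated charcoal-treated serum, stimulated by 0.1 nM E2. Proliferation read as DNA content after 8 days relative to E2 alone. Percent antagonism is the inhibition at 10⁻⁶ M test compound versus 10⁻¹⁰ M E2. IC50 (50% of maximum response) from two separate experiments.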
# [12] = system: MCF7S; assay: Agonist activity against MCF-7 cell proliferation; assay type: functional, cell-based; conditions: Homo sapiens; how it was run: as §2
# [13] = system: BT-20; assay: as §6; assay type: functional; conditions: Homo sapiens; how it was run: as §7
# [14] = system: MCF7S; assay: Cytotoxic effect on MCF-7 cell proliferation; assay type: functional; conditions: Homo sapiens; how it was run: as §1
SMILES,Inhibition [1] [%],Agonism [2] [%],residual activity [3] [%],residual activity [4] [%],residual activity ([5]; values are per cent of control) [%],residual activity [6] [%],residual activity [7] [%],residual activity [8] [%],Inhibition [9] [%],RBA [10] [%],Antagonism [11] [%],EC50 [12] [nM],residual activity [5] [%],IC30 [13] [nM],IC30 [14] [nM]
Cc1ccc(/C(=C(\C#N)c2ccccc2)c2ccc(O)cc2)cc1,60,53,87,87,119,–,–,–,–,–,–,–,–,–,–
N#C/C(=C(/c1ccccc1)c1ccc(O)cc1)c1ccc(O)cc1,17,98,–,–,–,86,87,94,–,–,–,–,–,–,–
CC/C(=C(\c1ccccc1)c1ccc(OCCN(C)C)cc1)c1ccccc1 [TAMOXIFEN],49,21,21,–,–,107,–,49,–,–,–,–,–,–,–
N#CC(=C(c1ccc(O)cc1)c1ccc(O)cc1)c1ccc(O)cc1,39,85,–,–,–,33,32,38,–,–,–,–,–,–,–
CCN(CC)CCOc1ccc(/C(=C(\C#N)c2ccccc2)c2ccc(O)cc2)cc1,89,12,–,–,–,88,1,10,–,–,–,–,–,–,–
CCN(CC)CCOc1ccc(C(=C(C#N)c2ccccc2)c2ccc(OCCN(CC)CC)cc2)cc1,94,62,–,–,–,101,10,20,–,–,–,–,–,–,–
Oc1ccc(C(=C2CCCCC2)c2ccc(O)cc2)cc1,12,97,–,–,–,91,81,111,12,26,23,4.51,–,–,–
COc1ccc(/C(=C(/C#N)c2ccccc2)c2ccc(O)cc2)cc1,13,25,100,–,–,–,–,100,–,–,–,–,100,–,–
COc1ccc(/C(=C(\C#N)c2ccccc2)c2ccc(O)cc2)cc1,36,26,–,–,–,100,100,100,–,–,–,–,–,–,–
N#CC(=C(c1ccc(O)cc1)c1ccc(O)cc1)c1ccccc1,30,62,–,–,–,50,42,94,–,–,–,–,–,–,–
CN(C)Cc1cc(C(=C(C#N)c2ccccc2)c2ccc(O)c(CN(C)C)c2)ccc1O,36,31,–,–,26,–,–,–,–,–,–,–,–,–,–
CC(C)C=C(c1ccc(O)cc1)c1ccc(O)cc1,22,65,–,–,–,95,70,–,40,58,5,18,–,8400,–
N#C/C(=C(\c1ccccc1)c1ccc(O)cc1)c1ccc(O)cc1,30,100,–,–,–,68,91,97,–,–,–,–,–,–,–
N#CC(=C(c1ccccc1)c1ccccc1)c1ccc(O)cc1,8,90,–,–,–,103,113,92,–,–,–,–,–,–,–
Cc1ccc(/C(=C(/C#N)c2ccccc2)c2ccc(O)cc2)cc1,38,55,–,–,–,77,95,107,–,–,–,–,–,–,–
N#CC(=C(c1ccccc1)c1ccccc1)c1ccccc1,16,68,–,–,–,106,106,126,–,–,–,–,–,–,–
Cc1ccc(/C(=C(/C#N)c2ccc(O)cc2)c2ccc(O)cc2)cc1,35,69,–,–,–,90,80,113,–,–,–,–,–,–,–

SMILES,Inhibition [1] [%],Agonism [2] [%],residual activity [3] [%],residual activity [4] [%],residual activity ([5]; values are per cent of control) [%],residual activity [6] [%],residual activity [7] [%],residual activity [8] [%],Inhibition [9] [%],RBA [10] [%],Antagonism [11] [%],EC50 [12] [nM],residual activity [5] [%],IC30 [13] [nM],IC30 [14] [nM]
CC(C)N(CCOc1ccc(C(C#N)=C(c2ccccc2)c2ccccc2)cc1)C(C)C,30,93,–,–,46,103,23,–,36,0.1,10,11,–,9000,10000
CC(C)Oc1ccc(/C(=C(\C#N)c2ccccc2)c2ccc(O)cc2)cc1,61,33,–,–,–,86,101,138,–,–,–,–,–,–,–
N#C/C(=C(\c1ccccc1)c1ccc(O)cc1)c1ccccc1,30,99,87,–,–,90,–,107,–,–,–,–,–,–,–
CCC(=C(c1ccc(O)cc1)c1ccc(OCCN(C)C)cc1)c1ccccc1,81,10,–,–,–,94,2,27,–,–,–,–,–,–,–
CC/C(=C(/c1ccccc1)c1ccc(OCCN(C)C)cc1)c1ccccc1,79,100,30,–,–,–,–,36,–,–,–,–,36,–,–
Oc1ccc(C(=C2CCCCCC2)c2ccc(O)cc2)cc1,16,96,–,–,–,93,71,–,20,17,21,2.65,–,–,–
N#C/C(=C(/c1ccccc1)c1ccc(O)cc1)c1ccccc1,12,94,–,–,–,94,104,96,–,–,–,–,–,–,–
CC(C)C(Cl)=C(c1ccc(O)cc1)c1ccc(O)cc1,30,96,–,–,–,85,83,–,45,70,12,0.16,–,7600,–
CC(C)Oc1ccc(/C(=C(/C#N)c2ccccc2)c2ccc(O)cc2)cc1,57,22,94,–,–,–,–,–,–,–,–,–,170,–,–
Oc1ccc(C(=C2CCCC2)c2ccc(O)cc2)cc1,6,100,–,–,–,40,42,–,10,23,1,130,–,–,–
NCC(=C(c1ccc(O)cc1)c1ccc(O)cc1)c1ccccc1,19,76,–,–,–,20,53,78,24,9.7,20,0.14,–,20000,–
C[C@]12CC[C@@H]3c4ccc(O)cc4CC[C@H]3[C@@H]1CC[C@@H]2O [ESTRADIOL],25,100,–,–,–,99,89,77,–,–,–,–,–,–,–
Cc1ccc(C(C#N)=C(c2ccc(O)cc2)c2ccc(O)cc2)cc1,38,71,–,–,–,46,38,84,–,–,–,–,–,–,–
COc1ccc(C(=C(C#N)c2ccccc2)c2ccc(OC)cc2)cc1,8,34,–,–,–,92,100,98,–,–,–,–,–,–,–
CC(C)Oc1ccc(C(=C(C#N)c2ccccc2)c2ccc(OC(C)C)cc2)cc1,32,40,–,–,–,100,100,100,–,–,–,–,–,–,–
CCN(CC)CCOc1ccc(C(C#N)=C(c2ccccc2)c2ccccc2)cc1,53,71,–,–,–,96,20,43,–,–,–,–,–,–,–
CCN(CC)CCOc1ccc(/C(=C(/C#N)c2ccccc2)c2ccc(O)cc2)cc1,77,16,2,–,–,–,–,20,–,–,–,–,20,–,–
